Test results reported in ChEMBL document CHEMBL4020701, “A strategy for dual inhibition of the proteasome and fatty acid synthase with belactosin C-orlistat hybrids” (Bioorg Med Chem, 2017).

Columns and labels:
Fatty acid synthase [1] = target: T1, Fatty acid synthase (Homo sapiens, UniProt P49327); assay: Inhibition of human FAS thioster domain preincubated for 30 mins followed by 4-methylumbelliferyl heptanoate substrate addition measured every 5 mins for 60 mins by fluorescence assay
Target sequence in this assay (P49327 whole entry, the tested form may be a part): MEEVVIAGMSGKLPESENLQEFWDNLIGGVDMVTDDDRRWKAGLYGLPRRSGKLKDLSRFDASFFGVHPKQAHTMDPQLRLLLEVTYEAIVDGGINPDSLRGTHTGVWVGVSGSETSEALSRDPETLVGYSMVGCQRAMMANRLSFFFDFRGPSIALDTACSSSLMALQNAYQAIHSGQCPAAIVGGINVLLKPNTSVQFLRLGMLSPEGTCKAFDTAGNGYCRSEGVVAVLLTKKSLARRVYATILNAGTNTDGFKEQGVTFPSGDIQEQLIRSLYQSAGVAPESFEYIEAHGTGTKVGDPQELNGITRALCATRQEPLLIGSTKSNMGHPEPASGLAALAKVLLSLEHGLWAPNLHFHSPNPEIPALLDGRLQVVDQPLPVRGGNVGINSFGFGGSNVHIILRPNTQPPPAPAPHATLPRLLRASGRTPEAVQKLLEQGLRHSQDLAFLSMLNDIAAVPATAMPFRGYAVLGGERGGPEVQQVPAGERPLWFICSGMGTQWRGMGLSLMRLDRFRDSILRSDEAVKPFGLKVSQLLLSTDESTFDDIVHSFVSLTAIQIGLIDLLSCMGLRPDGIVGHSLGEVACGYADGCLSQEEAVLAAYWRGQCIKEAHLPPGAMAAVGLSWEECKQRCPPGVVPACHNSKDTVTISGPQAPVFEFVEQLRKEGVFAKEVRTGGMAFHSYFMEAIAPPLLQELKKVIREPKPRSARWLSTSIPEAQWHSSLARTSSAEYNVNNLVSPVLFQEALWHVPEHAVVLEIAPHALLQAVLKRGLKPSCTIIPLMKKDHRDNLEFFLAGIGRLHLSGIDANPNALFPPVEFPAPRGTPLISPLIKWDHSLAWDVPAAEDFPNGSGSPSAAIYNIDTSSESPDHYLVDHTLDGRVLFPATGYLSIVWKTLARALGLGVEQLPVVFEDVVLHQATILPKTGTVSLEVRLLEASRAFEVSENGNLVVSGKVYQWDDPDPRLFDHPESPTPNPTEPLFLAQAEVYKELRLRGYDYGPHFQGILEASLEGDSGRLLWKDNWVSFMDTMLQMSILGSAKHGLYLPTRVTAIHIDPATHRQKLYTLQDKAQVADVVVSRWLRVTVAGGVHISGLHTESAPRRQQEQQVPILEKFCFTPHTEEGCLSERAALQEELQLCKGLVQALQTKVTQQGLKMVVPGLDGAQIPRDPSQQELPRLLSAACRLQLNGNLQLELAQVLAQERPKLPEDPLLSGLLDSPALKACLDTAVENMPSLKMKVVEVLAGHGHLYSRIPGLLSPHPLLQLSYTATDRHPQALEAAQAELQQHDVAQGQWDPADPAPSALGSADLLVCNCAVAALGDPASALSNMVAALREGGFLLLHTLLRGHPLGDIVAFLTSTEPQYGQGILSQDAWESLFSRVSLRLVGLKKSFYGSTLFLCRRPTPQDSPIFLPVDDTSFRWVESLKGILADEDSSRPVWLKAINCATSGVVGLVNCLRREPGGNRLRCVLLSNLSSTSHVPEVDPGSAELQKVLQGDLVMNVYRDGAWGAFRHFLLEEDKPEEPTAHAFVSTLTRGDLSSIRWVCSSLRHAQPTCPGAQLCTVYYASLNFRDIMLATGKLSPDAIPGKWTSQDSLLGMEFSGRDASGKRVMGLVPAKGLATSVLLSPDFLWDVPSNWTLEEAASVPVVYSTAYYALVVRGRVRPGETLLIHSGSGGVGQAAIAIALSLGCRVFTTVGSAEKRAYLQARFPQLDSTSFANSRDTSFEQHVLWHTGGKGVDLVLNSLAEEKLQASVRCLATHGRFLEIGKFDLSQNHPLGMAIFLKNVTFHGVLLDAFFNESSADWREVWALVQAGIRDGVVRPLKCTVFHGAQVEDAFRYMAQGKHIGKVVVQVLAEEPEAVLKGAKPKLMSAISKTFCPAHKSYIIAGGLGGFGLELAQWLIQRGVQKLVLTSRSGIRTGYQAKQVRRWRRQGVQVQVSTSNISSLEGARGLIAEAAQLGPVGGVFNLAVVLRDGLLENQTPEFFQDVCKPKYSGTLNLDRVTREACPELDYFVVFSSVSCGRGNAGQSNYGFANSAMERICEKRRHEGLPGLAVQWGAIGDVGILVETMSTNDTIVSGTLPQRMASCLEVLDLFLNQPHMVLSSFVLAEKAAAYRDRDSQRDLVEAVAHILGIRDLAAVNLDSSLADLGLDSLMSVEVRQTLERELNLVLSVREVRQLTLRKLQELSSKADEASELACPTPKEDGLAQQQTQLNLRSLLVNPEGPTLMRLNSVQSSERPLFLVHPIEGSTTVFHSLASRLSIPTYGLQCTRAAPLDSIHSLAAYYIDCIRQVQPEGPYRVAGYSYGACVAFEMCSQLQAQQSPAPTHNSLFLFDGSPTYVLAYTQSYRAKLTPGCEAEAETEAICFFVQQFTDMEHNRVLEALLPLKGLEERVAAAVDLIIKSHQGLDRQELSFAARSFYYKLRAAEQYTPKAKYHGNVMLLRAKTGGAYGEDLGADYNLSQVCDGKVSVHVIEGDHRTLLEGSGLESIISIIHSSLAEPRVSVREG

[2] = target: T2, Proteasome Macropain subunit MB1 (Homo sapiens, UniProt P28074); assay: Inhibition of chymotrypsin-like activity of 20S proteasome in human red blood cells pretreated for 20 mins followed by Suc-Leu-Leu-Val-Tyr-AMC substrate addition by fluorescence assay; format: cell-based
T2 sequence (P28074 whole entry): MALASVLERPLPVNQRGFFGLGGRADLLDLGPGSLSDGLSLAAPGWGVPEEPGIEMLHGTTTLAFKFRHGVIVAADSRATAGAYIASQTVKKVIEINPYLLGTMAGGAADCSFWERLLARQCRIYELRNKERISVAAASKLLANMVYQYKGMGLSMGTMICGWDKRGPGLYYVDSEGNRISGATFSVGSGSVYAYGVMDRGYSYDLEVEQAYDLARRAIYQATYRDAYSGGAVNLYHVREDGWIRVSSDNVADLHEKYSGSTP
Summary of the method: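 20S proteasome (50 ng) from human erythrocytes, preincubated 20 min at 37 °C in 20 mM Tris pH 7.5 with inhibitor series. AMC substrate then added: 10 µM Suc-LLVY for chymotrypsin-like, 20 µM Boc-LRR for trypsin-like, 20 µM Z-LLE for caspase-like. Hydrolysis followed at 360/460 nm for 600 s; the linear rate was fitted to a four-parameter curve for IC50. Triplicate.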

HeLa = assay: Cytotoxicity against human HeLa cells assessed as reduction in cell viability after 24 hrs by MTT assay; format: functional, cell-based
Summary of the method: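 HeLa cells grown in DMEM with 10% FBS were seeded at 5000/well and left overnight. MTT was then added for 4 h, the formazan dissolved in DMSO and A570 read. IC50 came from dose-response curves; mean ± SEM of three independent experiments.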

[3] = Half life in DMEM medium at 5 uM in absence of 5% FBS by HPLC method; format: physicochemical
Summary of the method: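 Compound diluted from DMSO stock to 5 µM final in DMEM (pH 7.5) and held at 37 °C under 5% CO2. Aliquots taken at intervals and quenched with pH 2.0 phosphate buffer. Remaining β-lactone quantified by C18 HPLC integration against initial compound. Run in triplicate.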

[4] = Half life in DMEM medium at 5 uM in presence of 5% FBS by HPLC method; format: physicochemical; settings: cattle
Summary of the method: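 Compound at 5 µM final in DMEM with 5% FBS at 37 °C, 5% CO2. Aliquots quenched with pH 2.0 phosphate buffer plus acetonitrile and vortexed to precipitate serum protein. Clear supernatant analysed by C18 HPLC as % β-lactone remaining versus initial. Triplicate.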

Fatty acid synthase [5] = target: T1, Fatty acid synthase; assay: Competitive inhibition of human FAS thioster domain in MCF cells preincubated for 30 mins followed by TAMRA-N3 labelled (S)-4-ethynylbenzyl 2-((S)-2-(benzyloxycarbonylamino)-6-((2R,3S)-3-hexyl-4-oxooxetane-2-carboxamido)hexanamido)propanoate probe addition after 30 mins […]; format: cell-based
Summary of the method: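 MCF-7 cells at 80–90% confluency in serum-free medium, pre-incubated 30 min at 37 °C with competitor (10 → 100 µM, 1–10-fold excess over probe; DMSO ≤0.1%). Alkyne probe then added at 10 µM final for 30 min. Cells lysed in NP-40/deoxycholate, protein normalized by BCA, clicked to TAMRA-N3 (CuSO4/TCEP/TBTA, 1–1.5 h RT), resolved by SDS-PAGE, read by in-gel fluorescence.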
Target sequence in this assay (P49327 whole entry, looked up, the tested form may be a part): as the sequence (P49327 whole entry, the tested form may be a part) above

Fatty acid synthase [6] = target: T1, Fatty acid synthase; assay: Inhibition of FAS thioster domain (unknown origin)
Summary of the method: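 Human FAS-TE (500 nM) in 100 mM Tris-HCl, 50 mM NaCl, pH 7.4, preincubated 30 min at 37 °C with compound (0.32–100 µM and/or 0.08–10 µM final, DMSO). Reaction started with 4-methylumbelliferyl heptanoate. Fluorescence (350/450 nm) read every 5 min for 60 min, substrate-only background. IC50 by four-parameter fit; triplicate.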
Target sequence in this assay (P49327 whole entry, the tested form may be a part): as the sequence (P49327 whole entry, the tested form may be a part) above

IC50 (Fatty acid synthase [1])	IC50 [2]	Structure (SMILES)	also measured
1.5 µM	0.37 µM	CCCCCC[C@@H]1C(=O)O[C@H]1C(=O)NCCCC[C@H](NC(=O)OCc1ccccc1)C(=O)N[C@@H](C)C(=O)OCc1ccccc1	IC50 (HeLa): 45.8 µM; t1/2 [3]: 20 min; t1/2 [4]: < 3 min; inhibition (Fatty acid synthase [5]): Dose-dependent effect
5.55 µM	0.51 µM	CCCCCC[C@@H]1C(=O)O[C@H]1C(=O)NCCCC[C@@H]1NC(=O)N([C@@H](C)C(=O)OCc2ccccc2)C1=O	
		CC(C)C[C@@H]1C(=O)O[C@H]1C(=O)NCCC[C@H](NC(=O)[C@H](C)NC(=O)OCc1ccccc1)C(=O)OCc1ccccc1	IC50 (Fatty acid synthase [6]): 0.16 to 4 µM
1.19 µM		CCCCCC[C@@]1(C)C(=O)O[C@H]1C(=O)NCCCC[C@H](NC(=O)[C@H](C)NC(=O)OCc1ccccc1)C(=O)OCc1ccccc1	
12.6 µM	2.71 µM	CCCCCC[C@H]1C(=O)O[C@@H]1C(=O)NCCCC[C@H](NC(=O)OCc1ccccc1)C(=O)N[C@@H](C)C(=O)OCc1ccccc1	
3.98 µM	0.26 µM	C#Cc1ccc(COC(=O)[C@H](C)NC(=O)[C@H](CCCCNC(=O)[C@@H]2OC(=O)[C@H]2CCCCCC)NC(=O)OCc2ccccc2)cc1	
4.81 µM		CCCCCC[C@@H]1C(=O)O[C@H]1C(=O)NCCCC[C@H](NC(=O)[C@H](C)NC(=O)c1ccc(Br)cc1)C(=O)OCc1ccccc1	
		CCC[C@@H]1C(=O)O[C@H]1C(=O)NCCC[C@H](NC(=O)[C@H](C)NC(=O)OCc1ccccc1)C(=O)OCc1ccccc1	IC50 (Fatty acid synthase [6]): 0.16 to 4 µM
3.11 µM		CCCCCC[C@@]1(C)C(=O)O[C@@H]1C(=O)NCCCC[C@H](NC(=O)[C@H](C)NC(=O)OCc1ccccc1)C(=O)OCc1ccccc1	
4.35 µM	0.7 µM	CCCCCC[C@@H]1C(=O)O[C@H]1C(=O)NCCC[C@H](NC(=O)[C@H](C)NC(=O)OCc1ccccc1)C(=O)OCc1ccccc1	IC50 (Fatty acid synthase [6]): 0.16 to 4 µM
	> 100 µM	CCCCCCCCCCC[C@@H](C[C@@H]1OC(=O)[C@H]1CCCCCC)OC(=O)[C@H](CC(C)C)NC=O [ORLISTAT]	
2.61 µM		CCCCCC[C@]1(C)C(=O)O[C@H]1C(=O)NCCCC[C@H](NC(=O)[C@H](C)NC(=O)OCc1ccccc1)C(=O)OCc1ccccc1	t1/2 [3]: 70 min; t1/2 [4]: 120 min
